Blank lines part the entries; values can stand above or below the compound they belong to. Activity calls are given as the source filed them. No cut-off for these calls is given here.
Experiments:
[1] = Antiproliferative activity against human HCC827 cells after 72 hrs by SRB method; assay type: functional, cell-based; conditions: HCC827, 72 h
How it was run: (§1)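 SRB growth assay: cells exposed to compounds over a 100-fold concentration range for 72 h, then cell number quantified. IC50 calculated from the curves. Means of at least 3 experiments, each run in triplicate.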

[2] = Antiproliferative activity against human H460 cells after 72 hrs by SRB method; assay type: functional, cell-based; conditions: NCI-H460, 72 h; how it was run: as §1
[3] = Antiproliferative activity against human BxPC3 cells after 72 hrs by SRB method; assay type: functional, cell-based; conditions: BXPC-3, 72 h; how it was run: as §1
[4] = Ratio of hydroxychloroquine IC50 to compound IC50 for human H460 cells; assay type: functional
BXPC-3 = test: Ratio of hydroxychloroquine IC50 to compound IC50 for human BxPC3 cells; assay type: functional
[5] = Ratio of hydroxychloroquine IC50 to compound IC50 for human HCC827 cells; assay type: functional
HT-29 = test: Cytotoxicity against human HT-29 cells after 72 hrs by MTT assay; assay type: functional, cell-based; conditions: HT-29, 72 h
[6] = Cytotoxicity against human LN229 cells after 72 hrs by MTT assay; assay type: functional, cell-based; conditions: LN-229, 72 h
NCI-H460 [7] = test: Induction of apoptosis in human H460 cells at 25 to 75 uM after 24 hrs by annexin-V staining-based flow cytometry; assay type: functional, cell-based
How it was run: (§2)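 Apoptosis in treated H460 cells was detected by binding of APC-conjugated annexin V to surface phosphatidylserine, measured by flow cytometry. Means ± SD of 3 experiments; p < 0.05 taken as significant.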

[8] = Cytotoxicity against human C8161 cells after 72 hrs by MTT assay; assay type: functional, cell-based; conditions: C8161, 72 h
[9] = Cytotoxicity against human 1205 Lu cells after 72 hrs by MTT assay; assay type: functional, cell-based
NCI-H460 [10] = test: Inhibition of autophagy in human H460 cells assessed as increase in p62 level after 24 hrs by immunoblot analysis; assay type: functional, cell-based
How it was run: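 H460 cells exposed 24 h to a concentration series. Extracts immunoblotted for p62, with actin as loading control.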

NCI-H460 [11] = test: Inhibition of autophagy in human H460 cells assessed as increase in punctate LC3 level at 10 uM by immunoblot analysis; assay type: functional, cell-based; conditions: TDE = time-dependent effect
How it was run: (§3)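 H460 cells treated 24 h across a concentration series, or with 10 μM compound for varying times, or at 10 μM for 24 h. Cell extracts immunoblotted with anti-LC3 to separate LC3-I from autophagosome-bound LC3-II. Actin probed as loading control.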

NCI-H460 [12] = test: Inhibition of autophagy in human H460 cells assessed as increase in LC3-2 level at 10 uM after 24 hrs by immunoblot analysis
NCI-H460 [13] = test: Inhibition of autophagy in human H460 cells assessed as increase in punctate LC3 level after 24 hrs by immunoblot analysis; assay type: functional, cell-based; how it was run: as §3
NCI-H3122 = test: Inhibition of autophagy in human NCI-H3122 cells assessed as increase in punctate LC3 expression at 25 to 50 uM after 6 hrs by fluorescence microscopic analysis; assay type: functional, cell-based
How it was run: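 NCI-H3122 NSCLC cells transfected with a mCherry-EGFP-LC3B tandem reporter, then treated 6 h. Cells fixed and green, red and yellow fluorescent puncta examined by fluorescence microscopy.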

[14] = Inhibition of colony formation in human H460 cells at 6.5 to 100 uM treated for 24 hrs followed by incubation in drug free medium for 10 days by crystal violet staining-based assay relative to hydroxychloroquine; assay type: functional, NCI-H460
How it was run: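 H460 cells exposed to drug for 24 h, after which medium was replaced with drug-free medium. Colonies grew for another 10 days and were stained with crystal violet.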

NCI-H460 [15] = test: Induction of apoptosis in human H460 cells after 24 hrs by annexin-V staining-based flow cytometry; assay type: functional, cell-based; how it was run: as §2
MDA-MB-231 = test: Cytotoxicity against human MDA-MB-231 cells after 72 hrs by MTT assay; assay type: functional, cell-based; conditions: MDA-MB-231, 72 h, pooled result: one value given for 7 cell lines, strains, targets or settings
Homo sapiens = species: Homo sapiens; test: Cmax in human at 1200 mg; assay type: ADME, organism-based; set-up: dose 1200 mg; conditions: in vivo

SMILES: CN(CCNCc1cn(CC(=O)O)nn1)CCNc1ccnc2cc(Cl)ccc12
IC50 [1]: > 200 µM | IC50 [2]: > 200 µM

SMILES: CN(CCNCc1cn(C(C)(C)C)nn1)CCNc1ccnc2cc(Cl)ccc12
IC50 [3]: 39 µM | IC50 [1]: 56 µM | IC50 [2]: 79 µM

SMILES: CN(CCNCc1cn(-c2ccc(F)cc2)nn1)CCNc1ccnc2cc(Cl)ccc12
Ratio IC50 [4]: 2.8 | IC50 [3]: 12 µM | Ratio IC50 (BXPC-3): 2.8 | IC50 [1]: 19 µM | Ratio IC50 [5]: 2.8 | IC50 [2]: 34 µM

SMILES: Clc1ccc2c(-n3cc(CNCc4cn(-c5ccnc6cc(Cl)ccc56)nn4)nn3)ccnc2c1
IC50 [3]: 78 µM | IC50 [1]: 72 µM | IC50 [2]: 70 µM

SMILES: CCN(CC)CCCC(C)Nc1ccnc2cc(Cl)ccc12 (stereo not given) [CHLOROQUINE]
IC50 (HT-29): 3.6 µM | Ratio IC50 [4]: 1.2 | IC50 [6]: 3.6 µM | Activity (NCI-H460 [7]): Active | IC50 [3]: 25 µM | Ratio IC50 (BXPC-3): 1.2 | IC50 [8]: 3.6 µM | IC50 [9]: 3.6 µM | IC50 [1]: 76 µM | Ratio IC50 [5]: 1.2 | IC50 [2]: 52 µM

SMILES: CN(CCNCc1cn(Cc2ccc(Cl)cc2)nn1)CCNc1ccnc2cc(Cl)ccc12
inhibition (NCI-H460 [10]): Dose-dependent effect | inhibition (NCI-H460 [11]): tde | inhibition (NCI-H460 [12]): Active | Ratio IC50 [4]: 7 | Activity (NCI-H460 [7]): Active | IC50 [3]: 5.8 µM | inhibition (NCI-H460 [13]): Dose-dependent effect | Ratio IC50 (BXPC-3): 7 | inhibition (NCI-H3122): Active | Ratio [14]: >10 | IC50 [1]: 7.6 µM | Ratio IC50 [5]: 7 | Activity (NCI-H460 [15]): Dose-dependent effect | IC50 [2]: 11 µM

SMILES: CCN(CC)CCNc1ccc(C)c2sc3ccccc3c(=O)c12 [LUCANTHONE]
IC50 (MDA-MB-231): 5.7 µM

SMILES: Clc1ccc2c(NCCNCc3cn(-c4ccnc5cc(Cl)ccc45)nn3)ccnc2c1
Ratio IC50 [4]: 3.2 | IC50 [3]: 14 µM | Ratio IC50 (BXPC-3): 3.2 | IC50 [1]: 16 µM | Ratio IC50 [5]: 3.2 | IC50 [2]: 21 µM

SMILES: CN(CCNCc1cn(-c2ccc(Cl)cc2)nn1)CCNc1ccnc2cc(Cl)ccc12
Ratio IC50 [4]: 5.2 | IC50 [3]: 9.1 µM | Ratio IC50 (BXPC-3): 5.2 | IC50 [1]: 9.5 µM | Ratio IC50 [5]: 5.2 | IC50 [2]: 14 µM

SMILES: CN(CCNCc1cn(-c2ccccc2Cl)nn1)CCNc1ccnc2cc(Cl)ccc12
Ratio IC50 [4]: 4 | IC50 [3]: 11 µM | Ratio IC50 (BXPC-3): 4 | IC50 [1]: 12 µM | Ratio IC50 [5]: 4 | IC50 [2]: 20 µM

SMILES: CN(CCNCc1cn(-c2ccnc3cc(Cl)ccc23)nn1)CCNc1ccnc2cc(Cl)ccc12
Ratio IC50 [4]: 3.9 | IC50 [3]: 8.8 µM | Ratio IC50 (BXPC-3): 3.9 | IC50 [1]: 18 µM | Ratio IC50 [5]: 3.9 | IC50 [2]: 16 µM

SMILES: CN(CCNCc1cn(Cc2ccc(Br)cc2)nn1)CCNc1ccnc2cc(Cl)ccc12
Ratio IC50 [4]: 5.7 | IC50 [3]: 8.7 µM | Ratio IC50 (BXPC-3): 5.7 | IC50 [1]: 9.3 µM | Ratio IC50 [5]: 5.7 | IC50 [2]: 12 µM

SMILES: CN(CCNCc1cn(CCn2c(=O)[nH]c3ccccc3c2=O)nn1)CCNc1ccnc2cc(Cl)ccc12
IC50 [1]: > 200 µM | IC50 [2]: 147 µM

SMILES: CN(CCNCc1cn(CCc2c[nH]c3ccccc23)nn1)CCNc1ccnc2cc(Cl)ccc12
Ratio IC50 [4]: 6 | IC50 [3]: 7.6 µM | Ratio IC50 (BXPC-3): 6 | IC50 [1]: 8.5 µM | Ratio IC50 [5]: 6 | IC50 [2]: 12 µM

SMILES: CN(CCNCc1cn(CC(=O)Nc2cccc3ccc(O)cc23)nn1)CCNc1ccnc2cc(Cl)ccc12
IC50 [1]: 86 µM | IC50 [2]: 67 µM

SMILES: CN(CCNCc1cn(Cc2nc3ccccc3[nH]2)nn1)CCNc1ccnc2cc(Cl)ccc12
IC50 [1]: 164 µM | IC50 [2]: 120 µM

SMILES: CN(CCNCc1cn(CCC(=O)Nc2ccccn2)nn1)CCNc1ccnc2cc(Cl)ccc12
IC50 [1]: > 200 µM | IC50 [2]: > 200 µM

SMILES: CN(CCNCc1cn(CCCO)nn1)CCNc1ccnc2cc(Cl)ccc12
IC50 [1]: > 200 µM | IC50 [2]: > 200 µM

SMILES: C#CCNCCN(C)CCNc1ccnc2cc(Cl)ccc12
IC50 [1]: 105 µM | IC50 [2]: 69 µM

Cmax (Homo sapiens): 7 µM
SMILES: CCN(CCO)CCCC(C)Nc1ccnc2cc(Cl)ccc12 (stereo not given) [HYDROXYCHLOROQUINE]
inhibition (NCI-H460 [10]): Dose-dependent effect | inhibition (NCI-H460 [11]): tde | inhibition (NCI-H460 [12]): Active | Activity (NCI-H460 [7]): Active | IC50 [3]: 33 µM | inhibition (NCI-H460 [13]): Dose-dependent effect | inhibition (NCI-H3122): Active | IC50 [1]: 65 µM | IC50 [2]: 74 µM

SMILES: CN(CCNCc1cn(Cc2nc3cc(Cl)ccc3[nH]2)nn1)CCNc1ccnc2cc(Cl)ccc12
IC50 [3]: 44 µM | IC50 [1]: 65 µM | IC50 [2]: 59 µM

SMILES: CN(CCNc1ccnc2cc(Cl)ccc12)Cc1cn(-c2ccnc3cc(Cl)ccc23)nn1
Ratio IC50 [4]: 2.7 | IC50 [3]: 16 µM | Ratio IC50 (BXPC-3): 2.7 | IC50 [1]: 18 µM | Ratio IC50 [5]: 2.7 | IC50 [2]: 29 µM

SMILES: CN(CCNCc1cn(-c2ccc(Br)cc2)nn1)CCNc1ccnc2cc(Cl)ccc12
Ratio IC50 [4]: 5 | IC50 [3]: 7.9 µM | Ratio IC50 (BXPC-3): 5 | IC50 [1]: 11 µM | Ratio IC50 [5]: 5 | IC50 [2]: 15 µM

SMILES: CN(CCNCc1cn(-c2ccccc2)nn1)CCNc1ccnc2cc(Cl)ccc12
Ratio IC50 [4]: 2.9 | IC50 [3]: 10 µM | Ratio IC50 (BXPC-3): 2.9 | IC50 [1]: 26 µM | Ratio IC50 [5]: 2.9 | IC50 [2]: 25 µM

SMILES: CN(CCNCc1cn(-c2cccc(Cl)c2)nn1)CCNc1ccnc2cc(Cl)ccc12
Ratio IC50 [4]: 4.7 | IC50 [3]: 12 µM | Ratio IC50 (BXPC-3): 4.7 | IC50 [1]: 9.4 µM | Ratio IC50 [5]: 4.7 | IC50 [2]: 17 µM

SMILES: CN(CCNCc1cn(Cc2ccccc2)nn1)CCNc1ccnc2cc(Cl)ccc12
Ratio IC50 [4]: 3.1 | IC50 [3]: 9.7 µM | Ratio IC50 (BXPC-3): 3.1 | IC50 [1]: 16 µM | Ratio IC50 [5]: 3.1 | IC50 [2]: 32 µM

SMILES: CN(CCNCc1cn(CCc2ccccc2)nn1)CCNc1ccnc2cc(Cl)ccc12
Ratio IC50 [4]: 3.2 | IC50 [3]: 13 µM | Ratio IC50 (BXPC-3): 3.2 | IC50 [1]: 15 µM | Ratio IC50 [5]: 3.2 | IC50 [2]: 24 µM

SMILES: CN(CCNCc1cn(-c2nc3ccccc3[nH]2)nn1)CCNc1ccnc2cc(Cl)ccc12
Ratio IC50 [4]: 2.1 | IC50 [3]: 16 µM | Ratio IC50 (BXPC-3): 2.1 | IC50 [1]: 32 µM | Ratio IC50 [5]: 2.1 | IC50 [2]: 33 µM

SMILES: CN(CCNCc1cn(CCCn2nn[nH]c2=O)nn1)CCNc1ccnc2cc(Cl)ccc12
IC50 [1]: > 200 µM | IC50 [2]: > 200 µM

Reference: ChEMBL document CHEMBL3421580, “Discovery of autophagy inhibitors with antiproliferative activity in lung and pancreatic cancer cells” (ACS Med Chem Lett, 2015)
